CXCR6 inh – blocks human CXCR6 beta-arrestin recruitment | CHO-K1 PathHunter CXCR6 beta-arrestin, luminescence | inhibition, % at 20 µM | hit rate 0.36% among 360,000; in the data active = inhibition above about 34%, passing the limit was not always enough;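 note: antagonist mode with CXCL16 agonist at 10 nM final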
EBI2 antag – antagonists of human EBI2 receptor | P32249 | EBI2 beta-arrestin recruitment, luminescence, 7a,25-OHC stimulated | inhibition, % at 5 µM | hit rate 0.81% among 360,000 | AID 651636; in the data active = inhibition above about 38%;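 note: enzyme fragment complementation signal reports receptor beta-arrestin coupling in cells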
Target sequence (P32249 whole entry, looked up, the tested form may be a part): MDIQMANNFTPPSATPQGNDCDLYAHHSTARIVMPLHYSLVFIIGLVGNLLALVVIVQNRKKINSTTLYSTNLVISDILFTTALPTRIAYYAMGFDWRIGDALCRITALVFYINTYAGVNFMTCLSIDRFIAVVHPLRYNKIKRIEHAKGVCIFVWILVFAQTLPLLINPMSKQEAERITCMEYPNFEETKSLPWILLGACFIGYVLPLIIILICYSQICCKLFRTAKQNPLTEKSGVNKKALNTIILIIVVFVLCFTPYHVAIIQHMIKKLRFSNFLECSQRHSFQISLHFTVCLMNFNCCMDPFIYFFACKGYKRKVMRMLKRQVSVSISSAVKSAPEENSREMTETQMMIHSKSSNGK
APJ antagonist – blocks the human apelin receptor APJ; P35414; CHO-K1 APJ beta-arrestin complementation, luminescence; inhibition, % at 20 µM; hit rate 0.32% among 330,000; AID 2521;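 active = inhibition above about 40% at 20 µM, limit read from the data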;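 note: cells challenged with 10 nM apelin-13 agonist together with compound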
CCR6 antagonist – blocks CCL20-driven beta-arrestin recruitment at human CCR6; P51684; CHO-K1 CCR6 PathHunter beta-arrestin, luminescence, CCL20-stimulated; inhibition, % at 20 µM; hit rate 0.49% among 340,000; AID 493098;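 active = compounds whose inhibition of the agonist-driven luminescence signal at 20 µM reaches about 50%, limit read from the data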;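 note: cells stimulated with CCL20 at 14 nM final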
APJ ag – agonists of human APJ apelin receptor | P35414 | CHO-K1 APJ PathHunter beta-arrestin, luminescence; 0% DMSO wells, 100% apelin | activation, % at 20 µM | hit rate 0.11% among 330,000 | AID 2520;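 active = activation more than six SD over the plate average, tested at 20 µM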
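Assay system: CHO-K1 cells stably expressing ProLink-tagged human APJ and arrestin–beta-gal acceptor. Compound dosing: 20 µM single point, 1% DMSO. Times: 16-18 h seeding, 90 min dark compound exposure, 60 min detection. Detection: beta-gal luminescence. Evaluation: APJ–arrestin association signal. Controls: negative DMSO alone, positive Apelin-13 at 10 nM.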
EBI2 antag conf – confirmation of human EBI2 receptor antagonists; shares compounds with EBI2 antag; EBI2 beta-arrestin luminescence, 7a,25-OHC antagonism; inhibition, % at 5 µM; hit rate 29% among 2,400; AID 651997;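 active = inhibition of at least 50%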
EBI2 ag – counter-screen for EBI2 antagonists: EBI2 agonist activity; shares compounds with EBI2 antag; EBI2-expressing cells, agonist mode, luminescence, 60 min; 0% vehicle, 100% 7α,25-dihydroxycholesterol control; activation, % at 5 µM; 2,400 tested, under 10 active;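 active = activation of at least 50%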
bGal counter – beta-galactosidase inhibition counter-screen. shares compounds with EBI2 antag. purified beta-galactosidase, luminescent Galacton Star, 15 min. inhibition, % at 5 µM. hit rate 1% among 2,400. AID 652176;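 active = replicate-average signal at least 3 plate SD below neutral wells, shown as high inhibition, flagging enzyme-inhibiting false positives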;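 note: higher means stronger loss of beta-gal luminescence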
Numbers stand for hits; - = inactive; . = no result shown. Sampled rows, rich in hits. Any-hit rate of the full collection: about 1.5%.

SMILES	CXCR6 inh	EBI2 antag	APJ antagonist	CCR6 antagonist	APJ ag	EBI2 antag conf	EBI2 ag	bGal counter
CCN1CCN(C(=O)c2cc(=O)c3cc(C)ccc3o2)CC1	-	66.9	-	-	-	-	-	-
CCOc1ccc(NC(=O)Nc2ccc3nsnc3c2)cc1	-	-	-	-	-	.	.	.
COc1cc(NC(=O)CCn2c(=S)oc3ccccc32)cc(OC)c1OC	-	-	-	-	-	.	.	.
COc1cc(/C=C/C(=O)c2ccc(Cl)s2)cc(OC)c1O	-	45	-	-	-	-	-	-
CN(N=Nc1ccc([N+](=O)[O-])cc1)c1ccccc1	-	-	-	-	-	.	.	.
CCOC(=O)C1CCN(C(=O)c2cc3c(s2)-c2ccccc2OC3)CC1	-	78.9	-	-	-	74.1	-	-
O=C(NC(c1ccc(F)cc1)c1ccc2ccccc2n1)C1CCN(CCOc2ccc(Cl)cc2)CC1 (configuration not stated)	-	72.7	.	.	.	51.5	-	-
FCCCOc1ccc(/C=N/OCc2ccc(Cl)cc2)cc1	-	59.7	-	-	-	-	-	-
Cc1ccc(OCC(=O)N2CCC3(CC2)CC(=O)c2ccccc2O3)cc1	-	86.3	-	-	-	59.8	-	-
CCNC(=S)Nc1ccc(OCC)cc1	-	-	-	-	-	.	.	.
COCCCN1C(=O)c2ccc(C(=O)Nc3ccc(OC)cc3)cc2C1=O	-	58	-	-	-	-	-	-
Cc1ccccc1/C=N/n1c(-c2cc(-c3ccccc3)n[nH]2)n[nH]c1=S	-	-	-	-	-	.	.	.
CC1(C)CC(=O)C=C(c2cccc3c2sc2ccccc23)C1	-	-	-	-	-	.	.	.
O=C(/C=C/c1ccccc1Cl)NCCc1ccccc1	-	-	-	-	-	.	.	.
C=CCN1C(=O)/C(=C/c2ccccc2)S/C1=N/c1nccs1	-	57.1	-	-	-	-	-	-
O=S(=O)(c1ccc(NC(=S)NN=C(Cc2ccccc2)Cc2ccccc2)cc1)N1CCOCC1	-	46	-	-	-	-	-	-
COc1ccc(S(=O)(=O)NC(C)C(=O)Nc2ccc3c(c2)OCO3)cc1OC (configuration not stated)	-	-	-	-	-	.	.	.
Cn1nnc(NC(=S)NC(=O)c2ccc3ccccc3c2)n1	-	-	.	.	.	.	.	.
N#C/C(=C(/O)c1ccc(Br)s1)c1nc2ccccc2[nH]1	-	-	-	-	-	.	.	.
COC(=O)CCc1nc2cc(Cl)ccc2n(Cc2ccccc2)c1=O	-	-	-	-	-	.	.	.
CCOc1ccc(-c2nc(N)ncc2-c2ccc(Cl)cc2)c(O)c1	-	58.8	-	-	-	-	-	-
CC(=O)Nc1ccc(N=Cc2c(O)c(C(=O)Nc3ccccc3)cc3ccccc23)cc1	.	.	-	-	-	.	.	.
NC(=S)NN=C1CSSC1	-	-	.	.	.	.	.	.
CSc1ccccc1NC(=O)c1cc(-c2cccnc2)nc2ccc(Br)cc12	-	40.7	-	-	-	-	-	-
COc1cc(N)c(Cl)cc1C(=O)OCC(=O)Nc1cccnc1Cl	-	-	-	-	-	.	.	.
CCOc1ccccc1N(C(=O)c1snc(C(N)=O)c1N)C(C(=O)NC1CCCC1)c1ccco1 (configuration not stated)	-	-	-	-	-	.	.	.
CC(C)CCn1c(Br)nc2c1c(=O)n(CC(N)=O)c(=O)n2C	-	-	-	-	-	.	.	.
Cn1nnc2c[n+](CC(=O)c3ccc4ccccc4c3)cc(Br)c21	-	66	-	-	-	67	-	-
